Assay results as given in ChEMBL document CHEMBL2086277, “Pyridonepezils, new dual AChE inhibitors as potential drugs for the treatment of Alzheimer's disease: synthesis, biological assessment, and molecular modeling” (Eur J Med Chem, 2012).

How the values were obtained:
Acetylcholinesterase [1] = target: T1, Acetylcholinesterase (Homo sapiens, UniProt P22303); assay: Inhibition of human erythrocyte AChE using acetylthiocholine as substrate by Ellman method
Cholinesterase [2] = target: Cholinesterase (Homo sapiens, UniProt P06276); assay: Inhibition of human serum BChE using butyrylthiocholine as substrate by Ellman method
Cholinesterase (Homo sapiens, UniProt P06276), sequence (P06276 whole entry): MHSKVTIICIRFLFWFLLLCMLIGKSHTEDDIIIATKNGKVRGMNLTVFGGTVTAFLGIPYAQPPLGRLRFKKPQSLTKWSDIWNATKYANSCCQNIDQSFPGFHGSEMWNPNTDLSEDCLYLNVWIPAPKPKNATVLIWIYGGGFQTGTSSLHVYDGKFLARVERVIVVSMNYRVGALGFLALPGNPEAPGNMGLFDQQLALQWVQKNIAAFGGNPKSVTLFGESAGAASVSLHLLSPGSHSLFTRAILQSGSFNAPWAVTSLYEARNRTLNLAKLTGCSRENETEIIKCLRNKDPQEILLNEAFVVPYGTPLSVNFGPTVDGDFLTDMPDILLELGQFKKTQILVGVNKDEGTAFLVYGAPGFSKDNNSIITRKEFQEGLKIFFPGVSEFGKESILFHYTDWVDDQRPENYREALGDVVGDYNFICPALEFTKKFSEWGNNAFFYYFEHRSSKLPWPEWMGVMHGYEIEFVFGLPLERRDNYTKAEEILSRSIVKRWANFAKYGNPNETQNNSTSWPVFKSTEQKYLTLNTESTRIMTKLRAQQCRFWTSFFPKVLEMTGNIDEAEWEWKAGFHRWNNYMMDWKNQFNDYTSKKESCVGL
In short: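 IC50 is the concentration giving 50% inhibition of human BuChE, reported as mean ± SEM of three independent experiments.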

[3] = Permeability of the compound in PBS/ethanol at 1 mg/ml after 4 hrs by PAMPA; assay type: ADME; conditions: for Papp at 4 h, 1 mg/ml: PAMPA, read-out: permeability
In short: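 PAMPA-BBB: permeability (Pe) measured through a porcine brain lipid extract membrane, using PBS:EtOH (70:30) as the medium. The assay was validated against 15 commercial drugs by correlating measured with reported Pe values. Data are mean ± SD of three independent experiments.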

Cholinesterase [4] = target: Cholinesterase (Equus caballus, UniProt P81908); assay: Inhibition of equine BChE
Cholinesterase (Equus caballus, UniProt P81908), sequence (P81908 whole entry): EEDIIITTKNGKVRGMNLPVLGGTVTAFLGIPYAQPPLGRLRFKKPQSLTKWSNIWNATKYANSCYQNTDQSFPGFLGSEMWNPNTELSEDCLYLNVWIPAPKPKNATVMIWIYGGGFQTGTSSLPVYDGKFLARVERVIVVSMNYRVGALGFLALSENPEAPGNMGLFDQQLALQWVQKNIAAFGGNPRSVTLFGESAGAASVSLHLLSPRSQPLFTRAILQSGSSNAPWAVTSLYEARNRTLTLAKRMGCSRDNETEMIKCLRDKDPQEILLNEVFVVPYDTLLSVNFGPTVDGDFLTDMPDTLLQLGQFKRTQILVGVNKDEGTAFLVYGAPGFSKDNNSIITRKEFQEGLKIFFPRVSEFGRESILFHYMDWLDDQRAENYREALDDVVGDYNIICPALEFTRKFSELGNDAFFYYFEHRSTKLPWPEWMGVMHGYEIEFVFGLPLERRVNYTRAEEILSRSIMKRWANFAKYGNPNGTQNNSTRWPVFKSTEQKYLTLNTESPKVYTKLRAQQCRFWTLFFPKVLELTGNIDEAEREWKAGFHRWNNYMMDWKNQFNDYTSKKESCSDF

Acetylcholinesterase [5] = target: T1, Acetylcholinesterase; assay: Ratio of donepezil IC50 to compound IC50 for human erythrocyte AChE using acetylthiocholine as substrate by Ellman method

T1 sequence (P22303 whole entry): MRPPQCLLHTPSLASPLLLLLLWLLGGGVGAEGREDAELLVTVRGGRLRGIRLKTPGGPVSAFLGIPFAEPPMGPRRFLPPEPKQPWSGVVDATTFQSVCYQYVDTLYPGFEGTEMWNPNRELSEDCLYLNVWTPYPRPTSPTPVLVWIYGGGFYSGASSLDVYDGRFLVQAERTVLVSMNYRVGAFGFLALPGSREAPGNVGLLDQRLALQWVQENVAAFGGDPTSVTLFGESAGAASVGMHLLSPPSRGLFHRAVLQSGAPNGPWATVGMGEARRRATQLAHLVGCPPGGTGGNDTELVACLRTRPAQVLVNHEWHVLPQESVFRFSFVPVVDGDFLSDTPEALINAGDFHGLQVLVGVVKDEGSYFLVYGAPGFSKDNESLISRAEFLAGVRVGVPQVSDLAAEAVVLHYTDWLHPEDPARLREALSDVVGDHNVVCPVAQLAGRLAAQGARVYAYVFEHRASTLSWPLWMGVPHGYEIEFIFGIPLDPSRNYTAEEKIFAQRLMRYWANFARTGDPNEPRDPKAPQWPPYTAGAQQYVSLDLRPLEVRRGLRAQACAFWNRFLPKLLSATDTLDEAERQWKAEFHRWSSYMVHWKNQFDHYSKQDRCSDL

Compound | IC50 (Acetylcholinesterase [1]) [nM] | IC50 (Cholinesterase [2]) [nM] | Papp at 4 h, 1 mg/ml [3] [×10⁻⁶ cm/s] | IC50 (Cholinesterase [4]) [nM] | Ratio IC50 (Acetylcholinesterase [5]) | permeability ([3]; pampa, 4 h)
N#Cc1cc(C#N)c(NCCCCC2CCN(Cc3ccccc3)CC2)nc1N | 70 | 1700 | 21.2 | – | – | –
N#Cc1cc(C#N)c(N2CCCC2)nc1N | – | – | – | > 10000 | – | –
N#Cc1c(N)nc(NCCCCC2CCN(Cc3ccccc3)CC2)c(C#N)c1-c1ccccc1 | 120 | 580 | 25.7 | – | – | –
N#Cc1cc(C#N)c(NCCCC2CCN(Cc3ccccc3)CC2)nc1N | 9.4 | 6600 | 20.8 | – | 1.4 | –
N#Cc1c(N)nc(NCCC2CCN(Cc3ccccc3)CC2)c(C#N)c1-c1ccccc1 | 390 | 670 | 34 | – | – | –
N#Cc1c(N)nc(NCCCC2CCN(Cc3ccccc3)CC2)c(C#N)c1-c1ccccc1 | 240 | 1500 | 31.6 | – | – | –
N#Cc1cc(C#N)c(NC2CCN(Cc3ccccc3)CC2)nc1N | 3100 | > 10000 | 17 | – | – | –
N#Cc1cc(C#N)c(NCCC2CCN(Cc3ccccc3)CC2)nc1N | 220 | 260 | 14.4 | – | – | –
N#Cc1c(N)nc(NC2CCN(Cc3ccccc3)CC2)c(C#N)c1-c1ccccc1 | 8800 | > 10000 | – | – | – | ND(Insoluble)
